Laboratory results as given in ChEMBL document CHEMBL1817584, “Synthesis of novel fluconazoliums and their evaluation for antibacterial and antifungal activities” (2011).

How the values were obtained:
Format in all cases: functional
Staphylococcus aureus [1] = experiment: Ratio of Chloromycin MIC to compound MIC for Staphylococcus aureus ATCC 6538
Aspergillus fumigatus = experiment: Antifungal activity against Aspergillus fumigatus ATCC 96918 after 24 hrs by twofold serial dilution method; conditions: ATCC 96918, 24 h
Outline: (§1)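 A fungal spore suspension was made in sterile distilled water from a 1-day-old culture grown on Sabouraud agar, then tested against serial dilutions of compounds (DMSO stocks) to determine MIC.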

Candida albicans = experiment: Antifungal activity against Candida albicans ATCC 76615 after 24 hrs by twofold serial dilution method; conditions: ATCC 76615, 24 h; outline: as §1
Bacillus [2] = experiment: Antibacterial activity against Bacillus proteus ATCC 13315 after 24 hrs by twofold serial dilution method; conditions: ATCC 13315, 24 h
Outline: (§2)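 Each bacterial suspension was adjusted with sterile saline to 1 × 10⁵ CFU. Compounds were first dissolved in DMSO as stock solutions, then diluted in Mueller–Hinton broth in twofold steps (8, 4, 2, 1, 0.5, 0.25). Dilutions were inoculated and incubated at 37 °C for 24 h, and MIC was read. DMSO plus inoculum without drug served as a solvent control.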

Pseudomonas aeruginosa [3] = experiment: Antibacterial activity against Pseudomonas aeruginosa ATCC 27853 after 24 hrs by twofold serial dilution method; conditions: ATCC 27853, 24 h; outline: as §2
Bacillus subtilis [4] = experiment: Antibacterial activity against Bacillus subtilis ATCC 21216 after 24 hrs by twofold serial dilution method; conditions: ATCC 21216, 24 h; outline: as §2
Staphylococcus aureus [5] = experiment: Antibacterial activity against Staphylococcus aureus ATCC 6538 after 24 hrs by twofold serial dilution method; conditions: ATCC 6538, 24 h; outline: as §2
Escherichia coli [6] = experiment: Antibacterial activity against Escherichia coli ATCC 8099 after 24 hrs by twofold serial dilution method; conditions: ATCC 8099, 24 h; outline: as §2
Staphylococcus aureus [7] = experiment: Antibacterial activity against methicillin-resistant Staphylococcus aureus N315 after 24 hrs by twofold serial dilution method; conditions: N315, 24 h
Outline: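 Compounds were dissolved in DMSO as stock, then diluted twofold in Mueller–Hinton broth. Chloromycin and norfloxacin were run as reference drugs. The inoculum was adjusted in sterile saline to 1 × 10⁵ CFU, and a DMSO-plus-inoculum well served as solvent control. Plates were incubated at 37 °C for 24 h and read as MIC.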

Staphylococcus aureus [8] = experiment: Ratio of Norfloxacin MIC to compound MIC for Staphylococcus aureus ATCC 6538
Pseudomonas aeruginosa [9] = experiment: Ratio of Chloromycin MIC to compound MIC for Pseudomonas aeruginosa ATCC 27853
Escherichia coli [10] = experiment: Ratio of Chloromycin MIC to compound MIC for Escherichia coli ATCC 8099
Bacillus [11] = experiment: Ratio of Chloromycin MIC to compound MIC for Bacillus proteus ATCC 13315
Bacillus subtilis [12] = experiment: Ratio of Chloromycin MIC to compound MIC for Bacillus subtilis ATCC 21216

Row | SMILES | Ratio (Staphylococcus aureus [1]) | MIC (Aspergillus fumigatus) [µg/mL] | MIC (Candida albicans) [µg/mL] | MIC (Bacillus [2]) [µg/mL] | MIC (Pseudomonas aeruginosa [3]) [µg/mL] | MIC (Bacillus subtilis [4]) [µg/mL] | MIC (Staphylococcus aureus [5]) [µg/mL] | MIC (Escherichia coli [6]) [µg/mL] | MIC (Staphylococcus aureus [7]) [µg/mL] | Ratio (Staphylococcus aureus [8]) | Ratio (Pseudomonas aeruginosa [9]) | Ratio (Escherichia coli [10]) | Ratio (Bacillus [11]) | Ratio (Bacillus subtilis [12])
1 | CCCCCCCC[n+]1cnn(CC(O)(Cn2c[n+](CCCCCCCC)cn2)c2ccc(F)cc2F)c1.[Br-].[Br-] | 64 | 128 | 2 | 64 | 8 | 32 | 1 | 1 | 8 | 8 |  |  |  | 
2 | OC(Cn1c[n+](CCOc2ccc3ccccc3c2)cn1)(Cn1c[n+](CCOc2ccc3ccccc3c2)cn1)c1ccc(F)cc1F.[Br-].[Br-] | 4 | 128 | 8 | 4 | 8 | 64 | 4 | 2 | 32 |  | 4 | 4 | 4 | 4
